Measured values taken from ChEMBL document CHEMBL1165950, “Design and synthesis of new potent anticancer pyrazoles with high FLT3 kinase inhibitory selectivity” (Bioorg Med Chem, 2010).

Key:
Assay type in all cases: functional
A498 [1] = experiment: Cytotoxicity against human A498 cells assessed as cell growth at 0.01 uM after 48 hrs by sulforhodamine B assay; settings: A498, 48 h, read-out: Activity
How it was run: (§1)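 NCI-60 five-dose screen. Cells were grown in RPMI 1640 with 5% FBS and 2 mM L-glutamine, plated at 5000–40,000 cells/well and preincubated for 24 h. Time-zero plates were TCA-fixed. DMSO-solubilized drug was added at five concentrations (10-fold or ½-log serial dilutions) for 48 h at 37 °C, 5% CO2. Cells were TCA-fixed, stained with 0.4% SRB and read at 515 nm. Percent growth used time-zero, control and test absorbances.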

IGROV-1 [2] = experiment: Cytotoxicity against human IGROV1 cells assessed as cell growth at 10 uM after 48 hrs by sulforhodamine B assay; settings: IGROV-1, 48 h, read-out: Activity
HT-29 = experiment: Cytotoxicity against human HT-29 cells assessed as cell growth at 100 nM after 48 hrs by sulforhodamine B assay; settings: HT-29, 48 h, read-out: Activity
COLO 205 = experiment: Cytotoxicity against human COLO205 cells assessed as cell growth at 100 nM after 48 hrs by sulforhodamine B assay; settings: COLO 205, 48 h, read-out: Activity
UO-31 = experiment: Cytotoxicity against human UO31 cells assessed as cell growth at 0.001 uM after 48 hrs by sulforhodamine B assay; settings: UO-31, 48 h, read-out: Activity
NCI-H522 = experiment: Cytotoxicity against human NCI-H522 cells assessed as cell growth at 100 nM after 48 hrs by sulforhodamine B assay; settings: NCI-H522, 48 h, read-out: Activity
SF-268 [3] = experiment: Cytotoxicity against human SF268 cells assessed as cell growth at 10 uM; settings: read-out: Activity
How it was run: (§2)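 NCI-60 screen: cells grown in RPMI 1640 with 5% FBS and 2 mM L-glutamine, plated at 5000–40,000 cells/well according to doubling time, and preincubated 24 h at 37 °C, 5% CO2. The single 10 µM dose (DMSO stock) was added, then incubated 48 h. Cells were TCA-fixed and stained with 0.4% SRB, read at 515 nm, and growth % calculated against time-zero and control plates.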

MDA-MB-468 = experiment: Cytotoxicity against human MDA-MB-468 cells assessed as cell growth at 10 uM after 48 hrs by sulforhodamine B assay; settings: MDA-MB-468, 48 h, read-out: Activity
A498 [4] = experiment: Growth inhibition of human A498 cells after 48 hrs by sulforhodamine B assay; settings: A498, 48 h
How it was run: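 NCI five-dose SRB assay in RPMI 1640 with 5% FBS and 2 mM L-glutamine. Cells were preincubated 24 h, then exposed 48 h at 37 °C to five concentrations (10-fold or half-log serial dilutions from DMSO stocks). TCA fixation, SRB staining, and absorbance at 515 nm followed. IC50 was taken where [(Ti−Tz)/(C−Tz)]×100 = 50, with Tz as time-zero cell density.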

OVCAR-5 [5] = experiment: Cytotoxicity against human OVCAR5 cells assessed as cell growth at 1 uM after 48 hrs by sulforhodamine B assay; settings: OVCAR-5, 48 h, read-out: Activity
HL-60(TB) [6] = experiment: Cytotoxicity against human HL-60(TB) cells assessed as cell growth at 10 uM; settings: read-out: Activity
How it was run: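 NCI 60-cell panel screen at a single concentration of 10 µM. Cells are grown in RPMI 1640 with 5% FBS and 2 mM L-glutamine and read by SRB protein staining at 515 nm. Percent growth is measured relative to time-zero and untreated controls; inhibition % is 100 minus growth %.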

SR = experiment: Cytotoxicity against human SR cells assessed as cell growth at 10 uM after 48 hrs by sulforhodamine B assay; settings: read-out: Activity
OVCAR-3 = experiment: Cytotoxicity against human OVCAR-3 cells assessed as cell growth at 10 uM; settings: read-out: Activity; how it was run: as §2
HCT-15 = experiment: Cytotoxicity against human HCT15 cells assessed as cell growth at 1 uM after 48 hrs by sulforhodamine B assay; settings: HCT-15, 48 h, read-out: Activity
ACHN = experiment: Cytotoxicity against human ACHN cells assessed as cell growth at 100 nM after 48 hrs by sulforhodamine B assay; settings: read-out: Activity; how it was run: as §1
OVCAR-8 = experiment: Cytotoxicity against human OVCAR8 cells assessed as cell growth at 100 nM after 48 hrs by sulforhodamine B assay; settings: OVCAR-8, 48 h, read-out: Activity
SF-295 = experiment: Cytotoxicity against human SF295 cells assessed as cell growth at 1 uM after 48 hrs by sulforhodamine B assay; settings: SF-295, 48 h, read-out: Activity
SF-268 [7] = experiment: Cytotoxicity against human SF268 cells assessed as cell growth at 0.01 uM after 48 hrs by sulforhodamine B assay; settings: SF-268, 48 h, read-out: Activity
SK-MEL-5 = experiment: Cytotoxicity against human SK-MEL-5 cells assessed as cell growth at 0.01 uM after 48 hrs by sulforhodamine B assay; settings: SK-MEL-5, 48 h, read-out: Activity
SW-620 = experiment: Cytotoxicity against human SW620 cells assessed as cell growth at 10 uM; settings: read-out: Activity; how it was run: as §2
HL-60(TB) [8] = experiment: Cytotoxicity against human HL-60(TB) cells assessed as cell growth at 1 uM after 48 hrs by sulforhodamine B assay; settings: HL-60, 48 h, read-out: Activity
How it was run: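 NCI 60-cell panel. Cells are grown in RPMI 1640 with 5% FBS and 2 mM L-glutamine, seeded at 5000–40,000 cells/well according to doubling time, and preincubated 24 h. Time-zero plates are TCA-fixed. Compound from DMSO stock is given at five 10-fold or 1/2-log concentrations for 48 h at 37 °C, 5% CO2. Suspension cells are fixed with 80% TCA (final 16%) and SRB-stained, with absorbance at 515 nm. Percent growth is derived from Tz, control and test readings.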

SK-OV-3 = experiment: Cytotoxicity against human SKOV3 cells assessed as cell growth at 100 nM after 48 hrs by sulforhodamine B assay; settings: SK-OV-3, 48 h, read-out: Activity
OVCAR-5 [9] = experiment: Cytotoxicity against human OVCAR5 cells assessed as cell growth at 10 uM after 48 hrs by sulforhodamine B assay; settings: OVCAR-5, 48 h, read-out: Activity
IGROV-1 [10] = experiment: Cytotoxicity against human IGROV1 cells assessed as cell growth at 10 uM; settings: read-out: Activity
How it was run: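 Single-dose NCI-60 screen at 10 µM. Cells were grown in RPMI 1640 with 5% FBS and 2 mM L-glutamine, then treated for 48 h at 37 °C. Protein was measured by SRB staining with absorbance at 515 nm. Percentage growth was recorded, and inhibition percentage was calculated as 100 minus growth percentage.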

SMILES | growth at 0.01 µM (A498 [1]) | growth at 10 µM (IGROV-1 [2]) | growth at 0.1 µM (HT-29) | growth at 0.1 µM (COLO 205) | growth at 0.001 µM (UO-31) | growth at 0.1 µM (NCI-H522) | growth at 10 µM (SF-268 [3]) | growth at 10 µM (MDA-MB-468) | GI50 (A498 [4]) | LC50 (A498 [4]) | TGI (A498 [4]) | growth at 1 µM (OVCAR-5 [5]) | growth at 10 µM (HL-60(TB) [6]) | growth at 10 µM (SR) | growth at 10 µM (OVCAR-3) | growth at 1 µM (HCT-15) | growth at 0.1 µM (ACHN) | growth at 0.1 µM (OVCAR-8) | growth at 1 µM (SF-295) | growth at 0.01 µM (SF-268 [7]) | other results
COc1cc(C)cc(-c2nn(CC#N)cc2-c2ccc(-c3cccc(C(C)=O)c3)nc2)c1 | 60% | -40% | 99% | 88% | 86% | 68% | 49.3% | -53% | 1.08 µM | 72.5 µM | 5.14 µM | 21% | 8.33% | 28% | 12.5% | 12% | 93% | 86% | 16% | 94% | growth at 0.01 µM (SK-MEL-5): 91%; growth at 10 µM (SW-620): 24.8%; growth at 1 µM (HL-60(TB) [8]): 2%; growth at 0.1 µM (SK-OV-3): 104%; growth at 10 µM (OVCAR-5 [9]): -18%; growth at 10 µM (IGROV-1 [10]): 34.6%
COc1cc(C)cc(-c2c(-c3ccnc(-c4ccc(C(C)=O)cc4)c3)cnn2CC#N)c1 | 77% | 14% | 95% | 102% | 88% | 76% | 90.5% | -55% | 2.03 µM | > 100 µM | > 100 µM | 60% | 57% | 28% | 100% | 12% | 90% | 85% | 39% | 96% | growth at 0.01 µM (SK-MEL-5): 94%; growth at 10 µM (SW-620): 56.1%; growth at 1 µM (HL-60(TB) [8]): 20%; growth at 0.1 µM (SK-OV-3): 102%; growth at 10 µM (OVCAR-5 [9]): 72%; growth at 10 µM (IGROV-1 [10]): 98.5%
COc1cc(C)cc(-c2c(-c3ccnc(-c4ccc(N(C)C)cc4)c3)cnn2CC#N)c1 | 40% | -6% | -24% | 7% | 83% | -47% | 26.4% | -59% | 0.132 µM | > 100 µM | > 100 µM | 81% | -5.87% | -38% | 27% | 9% | 34% | 11% | -27% | 29% | growth at 0.01 µM (SK-MEL-5): 19%; growth at 10 µM (SW-620): 16.6%; growth at 1 µM (HL-60(TB) [8]): -27%; growth at 0.1 µM (SK-OV-3): 37%; growth at 10 µM (OVCAR-5 [9]): 97%; growth at 10 µM (IGROV-1 [10]): 20.1%
Cc1cc(O)cc(-c2nn(CC#N)cc2-c2ccnc(-c3ccc(Oc4ccccc4)cc3)c2)c1 | 78% | -74% | 91% | 99% | 91% | 87% | 71.8% | -88% | 3.87 µM | 44.1 µM | 16.7 µM | 35% | 44.3% | -12% | 96% | -34% | 95% | 87% | 30% | 91% | growth at 0.01 µM (SK-MEL-5): 93%; growth at 10 µM (SW-620): 53.9%; growth at 1 µM (HL-60(TB) [8]): -27%; growth at 0.1 µM (SK-OV-3): 101%; growth at 10 µM (OVCAR-5 [9]): -89%; growth at 10 µM (IGROV-1 [10]): 72.2%
Cc1cc(O)cc(-c2nn(CC#N)cc2-c2ccnc(-c3ccc(N(C)C)cc3)c2)c1 | 80% | -37% | 102% | 94% | 89% | 75% | 59.5% | -61% | 3.03 µM | > 100 µM | 13.4 µM | 64% | 7.44% | 4% | 41.9% | 14% | 93% | 89% | -5% | 90% | growth at 0.01 µM (SK-MEL-5): 90%; growth at 10 µM (SW-620): 25%; growth at 1 µM (HL-60(TB) [8]): 2%; growth at 0.1 µM (SK-OV-3): 101%; growth at 10 µM (OVCAR-5 [9]): -18%; growth at 10 µM (IGROV-1 [10]): 44%
